The list is a sample of the results.
Apaf1 activ = activates human Apaf-1 apoptosome. 0.31% of 330,000 active. Apaf-1 apoptosome caspase-3 activation, DEVD-Rh110 fluorescence; hits give low values. activity change, negative = activation, % at 20 µM. O14727. AID 489031;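 active = activity change at or below -40% at 20 µM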
Target sequence (O14727 whole entry, looked up): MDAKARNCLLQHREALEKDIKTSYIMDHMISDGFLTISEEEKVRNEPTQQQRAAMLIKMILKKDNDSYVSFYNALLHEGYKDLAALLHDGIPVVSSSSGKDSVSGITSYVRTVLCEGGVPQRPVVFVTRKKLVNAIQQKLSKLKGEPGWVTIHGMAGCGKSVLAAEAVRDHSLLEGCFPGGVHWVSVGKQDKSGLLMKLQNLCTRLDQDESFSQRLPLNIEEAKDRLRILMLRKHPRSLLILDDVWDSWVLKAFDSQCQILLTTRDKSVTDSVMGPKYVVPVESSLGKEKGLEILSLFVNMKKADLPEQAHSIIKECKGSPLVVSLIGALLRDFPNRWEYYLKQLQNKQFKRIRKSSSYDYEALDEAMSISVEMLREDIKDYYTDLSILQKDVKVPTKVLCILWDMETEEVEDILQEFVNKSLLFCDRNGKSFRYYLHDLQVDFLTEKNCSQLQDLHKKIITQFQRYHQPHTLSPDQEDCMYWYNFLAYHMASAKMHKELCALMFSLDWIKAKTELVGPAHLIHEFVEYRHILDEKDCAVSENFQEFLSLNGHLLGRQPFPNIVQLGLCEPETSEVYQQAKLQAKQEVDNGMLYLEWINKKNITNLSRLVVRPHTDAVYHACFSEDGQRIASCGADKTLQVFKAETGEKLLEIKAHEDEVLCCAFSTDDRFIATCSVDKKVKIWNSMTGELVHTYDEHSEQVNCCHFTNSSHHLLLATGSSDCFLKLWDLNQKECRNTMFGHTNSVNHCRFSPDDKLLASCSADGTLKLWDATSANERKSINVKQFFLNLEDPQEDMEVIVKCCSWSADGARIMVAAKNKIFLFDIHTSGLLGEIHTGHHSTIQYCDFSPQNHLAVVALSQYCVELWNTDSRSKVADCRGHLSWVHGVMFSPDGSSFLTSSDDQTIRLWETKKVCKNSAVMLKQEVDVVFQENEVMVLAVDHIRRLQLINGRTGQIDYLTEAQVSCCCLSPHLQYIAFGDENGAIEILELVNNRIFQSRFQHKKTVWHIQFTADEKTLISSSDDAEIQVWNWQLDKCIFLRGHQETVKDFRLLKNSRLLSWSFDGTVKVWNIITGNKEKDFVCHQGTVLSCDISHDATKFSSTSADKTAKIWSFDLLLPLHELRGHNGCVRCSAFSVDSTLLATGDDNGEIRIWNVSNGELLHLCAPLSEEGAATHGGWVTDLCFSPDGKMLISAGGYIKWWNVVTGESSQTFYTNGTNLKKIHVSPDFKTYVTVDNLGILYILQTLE
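Material: reconstituted apoptosome of Apaf-1, cytochrome c, caspase-9, procaspase-3; times: 30 min preincubation, 50 min reaction, room temperature; measured by: fluorescence, 540 nm emission, 480 nm excitation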
Rh110 interf act = Rh110 signal interference in Apaf-1 activator counter-screen | shares compounds with Apaf1 activ | Rh110 fluorescence interference, quenched caspase reaction, Ex480/Em540 | fluorescence interference (activity change), % at 20 µM, hits read low | 980 tested, under 10 active;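 active = mean activity change at or below -40% when tested at 20 µM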
Apaf-1 act conf2 = confirmation of human Apaf-1 activators | shares compounds with Apaf1 activ | reconstituted apoptosome caspase-3 activity, DEVD-Rh110 fluorescence; hits give low values | activity change, negative = activation, % at 20 µM | 5% of 980 active;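 active = mean activity change at or below -40%, meaning activation of 40% or more, at 20 µM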
Numbers without * were called inactive; / = no result given.

SMILES | Apaf1 activ | Rh110 interf act | Apaf-1 act conf2
Cc1noc(NS(=O)(=O)c2ccc(NC(=O)NC(C)(C(F)(F)F)C(F)(F)F)cc2)c1C | -232.2* | 4.2 | 13.7
Cc1ccc(C)c(NC(=O)CN(C)C(=O)c2cccc(S(=O)(=O)N3CCN(Cc4ccccc4)CC3)c2)c1 | 41.0 | / | /
Cc1c(C=O)c(Cl)n(C)c(=O)c1C#N | 96.7 | / | /
O=C1C(Cl)=C(NCCCO)C(=O)c2ccccc21 | 44.7 | / | /
CC(C)(C)c1ccc(/C=C(\C#N)C(=O)Nc2ccccn2)cc1 | -186.1* | 2.2 | 20.8
Cc1[nH]n(-c2ccccc2)c(=O)c1C(=O)c1ccccc1 | 61.0 | / | /
Cc1ccc(NC(=S)Nc2cccc3ccccc23)cc1F | 88.9 | / | /
C#CCOCCOCCOCCNc1nc(N2CCN(C(=O)[C@H]([C@@H](C)CC)n3cc([C@@H](N)CO)nn3)CC2)nc(N2CCN(C(=O)[C@H](Cc3cc4ccccc4[nH]3)n3cc([C@@H](N)Cc4ccc(O)cc4)nn3)CC2)n1 | 56.6 | / | /
COc1ccc(CC2=CC(=O)c3ccccc3C2=O)cc1 | 49.6 | / | /
CCN1CCN(CCCNC(=O)c2ccc(/C=C3/Oc4ccccc4N(Cc4cccc(C)c4)C3=O)cc2)CC1 | 46.8 | / | /
O=C(c1ccccc1)c1ccc(OCC(O)CNC2CCCc3ccccc32)cc1 (stereo unspecified) | 51.7 | / | /
O=C1C2=C(c3ccccc31)[N+](=O)[C@@H]1CCCC[C@@H]1N2[O-] | 74.5 | / | /
COc1cccc2sc(N(CCN(C)C)C(=O)c3ccc4c(c3)CCCC4)nc12 | 50.0 | / | /
CCN1CCN(c2ccc(NC(=O)CCc3c(C)nc4c(-c5ccccc5)c(C)nn4c3C)cc2)CC1 | 48.5 | / | /
Cc1cccc(-c2nnc3sc(-c4ccccc4C)nn23)c1 | -48.6* | 6.3 | 26.3
COc1ccc(C2C(C#N)=C(N)OC(C(C)(C)C)=C2C#N)cc1OC (stereo unspecified) | -50.5* | 17.4 | 10.3
COc1cccc(-c2nnc(SC(C(=O)c3c[nH]c4ccccc34)c3ccccc3)n2C)c1 (stereo unspecified) | 42.9 | / | /
CCOc1ccc(OCc2ccc(C(=O)Nc3cccnc3)cc2)cc1 | -50.5* | 2.2 | 6.1
O=C(O)c1ccc(NC2=C(N3CCOCC3)C(=O)c3ccccc3C2=O)cc1 | 67.9 | / | /
CC1(C)C=C2C(=NN(c3ccccc3)C(N)=C2C#N)CO1 | 47.4 | / | /
CCCCn1c(NC(=O)c2ccccc2Cl)c(C#N)c2nc3ccccc3nc21 | 92.7 | / | /
S=C(Nc1ccc2nsnc2c1)N1CCCC1 | 98.4 | / | /
Cc1ccc2nc(/C(C#N)=C\c3ccc(N4CCOCC4)o3)[nH]c2c1 | 44.1 | / | /
CCCCCc1cc(=O)oc2c(C(CCN3CCCC(C)C3)c3ccc(OC)cc3)c(OC)cc(OC)c12 (stereo unspecified) | 65.5 | / | /
Cc1ccc2nc(-c3ccc(NC(=S)NC4CC(C)(C)NC(C)(C)C4)cc3)sc2c1 | 50.3 | / | /
SMILES | Apaf1 activ | Rh110 interf act | Apaf-1 act conf2
O=[N+]([O-])c1cc(CN2CCN(c3cccc(C(F)(F)F)c3)CC2)c2cccnc2c1O | 41.6 | / | /
COC(=O)C1=C(C)N(Cc2ccccc2)C(=NCC(C)C)N[C@H]1c1cccc(C(F)(F)F)c1 | 58.0 | / | /
COc1ccc(CN(C)C(=O)Cc2ccc(OC)c(S(=O)(=O)N3CCOCC3)c2)cc1OC | 59.8 | / | /
N#Cc1sc2nc(-c3ccccc3)cc(-c3ccco3)c2c1N | 89.6 | / | /
COc1ccc(OCc2cc(C(=O)NC3CCOC(C)(C)C3)no2)c2ccccc12 (stereo unspecified) | 62.9 | / | /
COc1ccc(NC(=O)CCl)cn1 | 67.2 | / | /
O=S(=O)(NCC(Nc1ccccc1)c1ccccc1)c1ccc(Cl)cc1 (stereo unspecified) | -244.9* | 7.8 | 17.8
CC(C)(C)CC(C)(C)c1ccc(OCCOCC[N+](C)(C)Cc2ccccc2)cc1 | 81.7 | / | /
CCCCCCNC(=O)N[C@@H](C(=O)NCCC[C@H]1CN2C(=NC[C@@H]2Cc2ccccc2)N1CCc1cccc(OC)c1)C(C)C | 53.7 | / | /
CN1CCN(c2cc3c(c4c2[nH]c2ccccc24)C(=O)CC(C)(C)C3)CC1 | 50.4 | / | /
O=C(O)c1ccc2c(c1)-c1nc3ccccc3n1C2=O | -113.1* | -1.5 | -1.1
O=c1[nH]c2ccc(S(=O)(=O)Nc3ccc(-c4nnc5n4CCCCC5)cc3)cc2o1 | -153.8* | 6.2 | 16.4
C(=Nc1cccc2c(N=Cc3ccco3)cccc12)c1ccco1 | 92.5 | / | /
COCc1ccc(C(=O)N2CCCC(Nc3ccc(C(C)C)cc3)C2)o1 (stereo unspecified) | -107.3* | -3.5 | 10.1
Cc1ccccc1C(=O)c1cccn1CC(=O)NCc1ccc(Cl)cc1 | -91.7* | 7.4 | 16.1
C=CCn1c(SCC(=O)NCCc2ccccc2)nnc1C1CC1 | 42.4 | / | /
Cc1ccccc1OCc1n(CC(=O)OC2CC(C)CCC2C(C)C)c2ccccc2[n+]1C (stereo unspecified) | 47.3 | / | /
COC(=O)c1nn(-c2ccc(OC)cc2)c(=O)cc1NN | 42.2 | / | /
C=CCNC(=O)CN(c1cccc(Br)c1)S(C)(=O)=O | -55.6* | 2.1 | 7.4
CN(C)C(=O)c1ccc(NC(=O)COc2cccc(Oc3ccccc3)c2)cc1 | 61.1 | / | /
O=C(NCC(c1ccco1)N1CCN(c2ccc(F)cc2)CC1)c1ccc2c(c1)OCO2 (stereo unspecified) | -155.2* | -2.5 | 16.2
COc1ccccc1N(/N=C1\Sc2ccccc2C1=O)C(C)=O | 82.6 | / | /
CC(C)COC(=O)c1nnsc1NC(=O)Nc1ccccc1 | -63.2* | 0.3 | 13.5
Cc1c(CCO)c(=O)[nH]n1S(=O)(=O)c1cccc(C(F)(F)F)c1 | -91.6* | 11.4 | 14.7
CCN(Cc1ccccc1)S(=O)(=O)c1ccc(C(=O)N(CCCN(C)C)c2nc3cc(C)cc(C)c3s2)cc1 | 42.0 | / | /
SMILES | Apaf1 activ | Rh110 interf act | Apaf-1 act conf2
COc1ccc(CN2C(=O)c3cccnc3C2=O)cc1S(=O)(=O)N1CCOc2ccccc21 | -52.0* | 14.4 | 19.6
O=[N+]([O-])c1ccc(O)c(C=Nc2cccc3ccccc23)c1 | 87.5 | / | /
CCN1CCN(Cc2ccc(NC(=O)c3cc(NC(=O)c4cncc(-c5ccc(C#N)cc5)c4)cc(OC)c3)cc2C(F)(F)F)CC1 | 53.8 | / | /
CCOC(=O)C1CCN(C(=O)c2ccccc2NS(=O)(=O)c2ccccc2)CC1 | -496.4* | 16.2 | 18.6
CCN1CCN(CCNC(=O)c2ccc(/C=C3\Sc4ccccc4N(Cc4ccccc4F)C3=O)cc2)CC1 | 41.3 | / | /
NC1(C#Cc2ccc3oc(=O)c(-n4cc(-c5ccsc5)nn4)cc3c2)CCCCC1 | 47.7 | / | /
O=S(=O)(NCC(c1ccccc1)N1CCNCC1)c1ccc(Cl)cc1 (stereo unspecified) | 42.8 | / | /
O=C(COC(=O)c1cccc(Cl)c1)NCCN1C(=O)CSC1=O | -46.3* | 3.5 | 3.1
COCCN1C(=S)N[C@@H](c2cccc(F)c2)C(C(=O)OC)=C1C | 57.4 | / | /
Cc1ccccc1Nc1cc2ccccc2c(=O)[nH]1 | 95.8 | / | /

Screening results: PubChem, Sanford-Burnham Center for Chemical Genomics
